Source: PubChem
This is a sample that favours compounds with a hit; in the whole collection about 5.3% have one here.
Calb FLC – affects C. albicans growth with fluconazole; AID 1979; C. albicans CaCi-2 (fluconazole-resistant clinical isolate) + fluconazole, Alamar Blue growth, 48 h; 300,000 tested, 0.57% active; growth inhibition, % (concentration not given with the values);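 active = growth inhibition above about 58% in most replicates, limit read from the data, passing the limit was not always enough; inconclusive = exactly half the replicates above a set limit; inactive = most replicates below a set limit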;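 also: all wells also contain fluconazole at 8 µg/ml as a sub-toxic cotreatment; 0% = median of DMSO wells and 100% = median of geldanamycin control wells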
T cruzi repl – T. cruzi replication inhibition; T. cruzi beta-gal in NIH3T3, luminescence, 90 h; inhibition, % (test concentration not listed); 300,000 tested, 1.4% active; AID 1885;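 active = mean inhibition across valid replicates above about 55%, limit read from the data; inconclusive = mean below that limit but half or more replicates reach it; inactive = mean below it, under half of replicates reach it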;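 also: signal also drops with host cell toxicity which is not excluded here; 0% = plate median of DMSO wells and 100% = zero luminescence signal; higher percent means less beta-gal luminescence so fewer parasites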
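System: NIH/3T3 fibroblasts plus reporter T. cruzi. Medium: DMEM plus 2% FBS. Probe or stimulus: 5000 reporter trypomastigotes per well. Compound: single 50 nL compound addition per well in DMSO. Incubation: co-culture of at least 90 h after 3 h attachment. Detection: GalScreen β-gal luminescence, detergent lysis, 60 min. Evaluation: parasite load inhibition, %.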
NALP3 yeast inh – inhibitors of NALP3 inflammasome in yeast; Yeast reconstituted NLRP3/ASC/caspase-1, beta-gal luminescence, 24 h; inhibition, % at 10 µM; 330,000 tested, 0.39% active;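 active = inhibition of 50% or more; inactive = inhibition below 50%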;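 also: plate controls were induced DMSO wells for no effect and uninduced yeast grown without galactose for full effect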
CSC inhib – blocks cancer stem cells; cancer stem cell-like cells viability, luminescence; inhibition, % at 7.5 µM; 300,000 tested, 1.1% active; AID 2717; in the data active = inhibition above about 75%; inconclusive = no clear call, values can overlap the other calls; tested in HMLE shEcad cells
Beta cell apopt – blocks beta cell apoptosis; protection from apoptosis, % (no concentration beside the values); 300,000 tested, 0.8% active; INS-1E cytokine-induced death, ATP luminescence, 48 h; percent of positive-control rescue, neutral wells zero;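 active = Every replicate reaches about 75%, or at least half do and their mean reaches it too, limit read from the data; inconclusive = At least half of replicates reach the limit but their mean does not; inactive = Under half of replicates reach the limit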;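 also: 0% = cytokine-treated negative control wells and 100% = positive control rescue; higher means more ATP so stronger rescue from cytokine killing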
Mdm2-MdmX inh – inhibitors of human Mdm2/MdmX interaction; O15151+Q00987; SaOS-2 split-luciferase Mdm2/MdmX complementation, luminescence; inhibition, % at 8 µM; 330,000 tested, 3% active; AID 485346;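 active = inhibition of at least 50% at 8 µM in the primary screen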
Mdm2 MdmX conf – human Mdm2/MdmX binding inhibition, confirmed; shares compounds with Mdm2-MdmX inh; luminescent assay; inhibition, % at 8 µM; 10,000 tested, 55% active; AID 489028; in the data active = inhibition above about 40%
Full FLuc ctr – inhibits full-length luciferase, flagging false Mdm2/MdmX hits; shares compounds with Mdm2-MdmX inh; SaOS-2 full-length luciferase counterscreen, luminescence; inhibition, % at 8 µM; 6,200 tested, 77% active; AID 504607;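 active = mean inhibition at 8 µM reaching about 37%, which flags the compound as non-specific, limit read from the data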;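 also: p53-null SaOS-2 cells with luciferase driven by a doxycycline-inducible promoter; compound on cells about two nights before reading with doxycycline added after day one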
* hit, by the source's call; ? = inconclusive; nt = no result given.

SMILES | Calb FLC | T cruzi repl | NALP3 yeast inh | CSC inhib | Beta cell apopt | Mdm2-MdmX inh | Mdm2 MdmX conf | Full FLuc ctr
CC(=O)/C(C#N)=C1\NC(=O)C(Cc2ccccc2C)S1 (centres undefined) | 7 | 17 | 14 | 46 | -3 | 83* | 70* | 41*
O=C1OC(c2ccc(F)cc2)=C/C1=C\c1ccc([N+](=O)[O-])o1 | -3 | 66* | 3 | 50 | 4 | 74* | 26 | nt
Cc1c(Nc2cc(Cl)c3nonc3c2[N+](=O)[O-])c(=O)n(-c2ccccc2)n1C | nt | nt | 15 | nt | nt | 99* | 98* | 57*
CCCCC(=O)NC(c1ccc(Cl)cc1)c1ccc2cccnc2c1O (centres undefined) | 97* | 71* | 14 | 153* | 97* | 77* | 86* | 11
Cc1ccc(NC(=O)CN2C(=O)S/C(=C\c3ccccn3)C2=O)cc1 | 2 | -8 | 11 | -6 | -1 | 19 | nt | nt
CCC(=O)NC(=S)Nc1ccc(NC(=O)CC)cc1 | -3 | -3 | 5 | 1 | -12 | -6 | nt | nt
O=C(OCn1ncc(Cl)c(Cl)c1=O)c1ccc(C(F)(F)F)cc1 | 106* | 64* | -28 | nt | nt | 72* | 74* | 53*
CC(C)C(=O)Nc1nnc(CCc2ccccc2)s1 | -21 | -7 | 5 | 3 | -5 | 3 | nt | nt
CC(=O)O[C@H]1[C@H](O)[C@H](Oc2c(O)c(C)c3c4c2[C@@H](C)CC[C@@H]4[C@@H](C)C[C@H]3C=C(C)C)O[C@@H](C)[C@H]1O | nt | nt | 18 | nt | nt | 74* | -5 | nt
COc1ccc(-n2c(SCC(=O)Nc3sc4c(c3C#N)CCCC4)nnc2-c2ccccc2OC)cc1 | 24 | 30 | 18 | 20 | 7 | 45 | nt | nt
CN1CCN(C(=O)CCCN2C(=O)/C(=C/c3ccc(Cl)cc3)SC2=S)CC1 | nt | nt | 16 | nt | -11 | 52* | 0 | nt
COc1ccccc1CNC(=O)CCc1c(C)nc2cc(-c3ccccc3OC)nn2c1C | -7 | 21 | 17 | -10 | 0 | 10 | nt | nt
O=C(CNc1cccc2ccccc12)N/N=C/c1ccc([N+](=O)[O-])o1 | 37 | 83* | 19 | 13 | 118* | 51* | 20 | nt
Cc1nn(CC(C)C(=O)N2CCN(S(=O)(=O)c3ccc(Cl)cc3)CC2)c(C)c1C (centres undefined) | 0 | 8 | 8 | 9 | -1 | -1 | nt | nt
O=C(NCc1nnc2c(C(F)(F)F)cc(Cl)cn12)C1CCCC1 | -3 | -5 | 10 | -9 | -3 | 21 | nt | nt
COc1cc(S(=O)(=O)NCc2ccncc2)c(OC)cc1C | -3 | -2 | 6 | 0 | 1 | 25 | nt | nt
Cn1cc([N+](=O)[O-])c(C(=O)Nc2cc(Oc3cccnc3)cc([N+](=O)[O-])c2)n1 | 7 | -48 | 12 | -16 | -9 | 82* | 7 | nt
Cc1ccc(C(=O)Oc2coc(CSc3nnc(NC(=O)C4CC4)s3)cc2=O)cc1 | -21 | -14 | 10 | 32 | -6 | 15 | nt | nt
CC(C)(C)n1nc(Cc2cccc3ccccc23)c2c(N)ncnc21 | -8 | 40 | 44 | 39 | 4 | 54* | 23 | nt
COc1ccc(C(=O)Nc2ccc(C(=O)Nc3cccc(C)c3)cc2)cc1 | 4 | 2 | 15 | -5 | 51 | 56* | 39 | 73*
CCC(C)(C)c1ccc(OCCCC[n+]2ccccc2)c(C(C)(C)CC)c1 | nt | 58* | -8 | 105* | 114* | 84* | 94* | 56*
CCN(CC)CCN1C(=O)c2cccc3cc(N)cc(c23)C1=O | -15 | 16 | 14 | 8 | 41 | -16 | nt | nt
O=c1[nH]c(=O)n(Cc2ccco2)c2c1C(C(F)(F)F)(C(F)(F)F)N=C(c1ccc(F)cc1)N2 | -16 | -36 | 13 | 31 | 102* | 65* | 84* | 58*
CCOC(=O)C1=C(N)n2c(s/c(=C/c3ccccc3)c2=O)=C(C(=O)OCC)C1c1ccccc1 (centres undefined) | 4 | -20 | 9 | -9 | 4 | 51* | -10 | nt
COc1ccc(C(NC(C)=O)c2cc(Cl)c3cccnc3c2O)cc1OC (centres undefined) | -27 | 57* | 31 | 2 | 95* | 68* | 76* | 40*
SMILES | Calb FLC | T cruzi repl | NALP3 yeast inh | CSC inhib | Beta cell apopt | Mdm2-MdmX inh | Mdm2 MdmX conf | Full FLuc ctr
CC(=O)Nc1ccc(-c2cc(-c3ccccc3)nc(-c3ccccc3)n2)cc1 | -5 | 4 | 5 | -9 | 10 | 56* | 47* | 92*
CC(C)C1(C(C)C)OC(=O)c2ccccc21 | 7 | 9 | 24 | -3 | 2 | -40 | nt | nt
CCOC(=O)Nc1nc(-c2ccccc2)c(C(=O)c2ccccc2)s1 | 36 | 7 | 10 | 62 | 25 | 61* | 51* | 91*
O=C(Nc1ccc(NC(=O)c2ccc(Cl)cc2Cl)cc1)c1cccs1 | -3 | -9 | 17 | 2 | 3 | 72* | 22 | nt
O=c1[nH]c2ccc(Cl)cc2c(-c2ccccc2)c1CN1CCOCC1 | nt | nt | 16 | -1 | -14 | 25 | nt | nt
Cc1nc2ccc(N)cc2s1 | -6 | -12 | -1 | -3 | nt | -29 | nt | nt
Cc1ccc(/C=C/C(=O)c2ccc([N+](=O)[O-])o2)cc1 | 48 | 25 | 14 | 35 | 109* | 100* | 97* | 58*
CC(=O)c1ccc(NC(=O)/C=C/c2ccc(C)cc2)cc1 | -2 | -9 | 10 | 9 | -2 | -28 | nt | nt
COCCCNC(=O)CN1C(=O)COc2ccc(S(=O)(=O)N3CCCCCC3)cc21 | -5 | -3 | 4 | nt | nt | -2 | nt | nt
Cc1ccc(/C=N/N2C(=S)SC(C)(C)C2N(O)C(=O)Nc2ccc([N+](=O)[O-])cc2)cc1 (centres undefined) | -1 | 25 | 25 | 35 | 11 | 67* | 25 | nt
COc1cc(OC)c(OC)cc1CNCCNC(=O)c1ccco1 | -1 | 16 | 4 | -4 | -2 | 8 | nt | nt
O=C(Nc1ccc(Oc2ccc(NC(=O)Nc3ccc([N+](=O)[O-])cc3)cc2)cc1)Nc1ccc([N+](=O)[O-])cc1 | -7 | 67* | 8 | 50 | 110* | 95* | 66* | 76*
O=C(O)Cn1cnc2c(OCc3ccccc3)ncnc21 | nt | nt | -7 | nt | -5 | 19 | nt | nt
COc1cc2oc(-c3ccc(O)cc3)cc(=O)c2c(OC)c1O | 42 | 5 | 13 | nt | nt | 51* | 17 | nt
Cc1ccc2c(c1)CCCN2S(=O)(=O)c1cccc(C(=O)Nc2ccccc2C(=O)O)c1 | 26 | 58* | 18 | 62 | 3 | 54* | 60* | 58*
CC(C)c1ccc(-c2nnc(N)s2)cc1 | 9 | -3 | 22 | -20 | -1 | -83 | nt | nt
FC(F)Sc1ccc(NC(=S)NC(c2ccccc2)c2ccccc2)cc1 | -10 | ? | 11 | 9 | 37 | 100* | 74* | 38*
